pIC50: −log10 of the molar value. Activity calls are given as the source filed them. The rule behind the calls is not given here.
Columns and labels:
[1] = biological target: Sodium channel protein type 5 subunit alpha (Homo sapiens, UniProt Q14524); test: Inhibition of human Nav1.5 channel
[2] = tested on: Salmonella typhimurium; test: Mutagenic activity in Salmonella typhimurium by Ames test; type: toxicity, organism-based; conditions: salmonella enterica subsp. enterica serovar typhimurium
[3] = Genotoxicity in micronucleus (unknown origin) under metabolic conditions; type: ADME
[4] = Genotoxicity in micronucleus (unknown origin)
[5] = tested on: Plasmodium berghei; test: Antimalarial activity against Plasmodium berghei ANKA expressing GFP infected in NMRI mouse assessed as mean survival days at 100 mg/kg/day, po qd for 4 days measured at 24 hrs after last dose; type: functional
Summary of the method: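 P. berghei-infected mice dosed orally once daily on days 0–3, starting 4 h postinfection, in groups of 3, 10, 30 and 100 mg/kg/day. Red blood cell parasitemia and plasma exposure measured on day 4, 24 h after the last dose. Mean survival days then monitored over 26 further days.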

[6] = tested on: Plasmodium berghei; test: Antimalarial activity against Plasmodium berghei ANKA expressing GFP infected in NMRI mouse assessed as increase in mouse survival at 30 mg/kg/day, po qd for 4 days measured at 24 hrs after last dose; type: functional, organism-based
Summary of the method: (§1)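 P. berghei-infected mice dosed orally once daily on days 0–3, first dose 4 h postinfection, at 3, 10, 30 and 100 mg/kg/day. Red blood cell parasitemia and plasma exposure measured on day 4, 24 h after last dose; ED50 derived from dose-response; survival then monitored for 26 further days as mean survival days.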

[7] = tested on: Plasmodium berghei; test: Antimalarial activity against Plasmodium berghei ANKA expressing GFP infected in NMRI mouse assessed as reduction in parasitemia at 10 mg/kg/day, po qd for 4 days measured at 24 hrs after last dose relative to control; type: functional; set-up: scale not given: the % may be the effect or the level left; summary of the method: as §1
[8] = tested on: Plasmodium berghei; test: Antimalarial activity against Plasmodium berghei ANKA expressing GFP infected in po dosed NMRI mouse assessed as reduction in parasitemia administered qd for 4 days measured at 24 hrs after last dose; type: functional; summary of the method: as §1
[9] = Volume of distribution at steady state in NMRI mouse at 1 mg/kg, iv by LC-MS/MS analysis; type: ADME, organism-based; set-up: dose 1 mg/kg, route intravenous; conditions: in vivo, read-out: Vdss
[10] = tested on: Plasmodium falciparum; test: Antimalarial activity against chloroquine, pyrimethamine, quinine-resistant Plasmodium falciparum V1S; type: functional; conditions: VS/1
[11] = tested on: Plasmodium falciparum; test: Antimalarial activity against chloroquine, pyrimethamine, sulfadoxine and quinine-resistant Plasmodium falciparum W2; type: functional, organism-based
[12] = tested on: Plasmodium falciparum; test: Antimalarial activity against drug-sensitive Plasmodium falciparum NF54; type: functional, organism-based
[13] = tested on: Plasmodium falciparum; test: Antimalarial activity against Plasmodium falciparum K1 infected in human RBC after 72 hrs by hypoxanthine incorporation assay in presence of serum albumin; type: functional, organism-based; conditions: K1, 72 h
Summary of the method: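 Mixture of drug, human red blood cells and P. falciparum incubated 3 days (72 h) with serum albumin present; growth read as hypoxanthine incorporation.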

[14] = biological target: T1, Cytochrome P450 2C8 (Homo sapiens, UniProt P10632); test: Inhibition of human recombinant CYP2C8 expressed in baculovirus-infected insect cells preincubated for 15 mins followed by substrate addition measured after 30 mins by luminescence assay; type: ADME; conditions: recombinant enzyme, 0.5 h
T1 sequence (P10632 whole entry): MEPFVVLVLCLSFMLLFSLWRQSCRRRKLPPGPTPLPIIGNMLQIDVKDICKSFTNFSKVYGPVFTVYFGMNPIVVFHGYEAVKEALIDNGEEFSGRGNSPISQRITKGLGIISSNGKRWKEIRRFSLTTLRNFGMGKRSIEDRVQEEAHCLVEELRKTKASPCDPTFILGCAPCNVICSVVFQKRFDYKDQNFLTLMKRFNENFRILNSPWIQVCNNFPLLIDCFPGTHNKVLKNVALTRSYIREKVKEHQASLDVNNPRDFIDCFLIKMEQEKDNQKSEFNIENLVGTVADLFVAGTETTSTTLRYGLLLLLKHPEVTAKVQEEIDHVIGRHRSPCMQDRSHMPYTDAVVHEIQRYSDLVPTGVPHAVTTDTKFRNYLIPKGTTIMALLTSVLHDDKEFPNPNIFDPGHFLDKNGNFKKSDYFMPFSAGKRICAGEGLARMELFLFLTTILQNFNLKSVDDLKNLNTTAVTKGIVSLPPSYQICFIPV

[15] = biological target: Potassium voltage-gated channel subfamily A member 5 (Homo sapiens) (UniProt P22460); test: Inhibition of human Kv1.5 channel
[16] = biological target: T2, Potassium/sodium hyperpolarization-activated cyclic nucleotide-gated channel 4 (Homo sapiens) (UniProt Q9Y3Q4); test: Inhibition of human HCN4 channel
T2 sequence (whole entry): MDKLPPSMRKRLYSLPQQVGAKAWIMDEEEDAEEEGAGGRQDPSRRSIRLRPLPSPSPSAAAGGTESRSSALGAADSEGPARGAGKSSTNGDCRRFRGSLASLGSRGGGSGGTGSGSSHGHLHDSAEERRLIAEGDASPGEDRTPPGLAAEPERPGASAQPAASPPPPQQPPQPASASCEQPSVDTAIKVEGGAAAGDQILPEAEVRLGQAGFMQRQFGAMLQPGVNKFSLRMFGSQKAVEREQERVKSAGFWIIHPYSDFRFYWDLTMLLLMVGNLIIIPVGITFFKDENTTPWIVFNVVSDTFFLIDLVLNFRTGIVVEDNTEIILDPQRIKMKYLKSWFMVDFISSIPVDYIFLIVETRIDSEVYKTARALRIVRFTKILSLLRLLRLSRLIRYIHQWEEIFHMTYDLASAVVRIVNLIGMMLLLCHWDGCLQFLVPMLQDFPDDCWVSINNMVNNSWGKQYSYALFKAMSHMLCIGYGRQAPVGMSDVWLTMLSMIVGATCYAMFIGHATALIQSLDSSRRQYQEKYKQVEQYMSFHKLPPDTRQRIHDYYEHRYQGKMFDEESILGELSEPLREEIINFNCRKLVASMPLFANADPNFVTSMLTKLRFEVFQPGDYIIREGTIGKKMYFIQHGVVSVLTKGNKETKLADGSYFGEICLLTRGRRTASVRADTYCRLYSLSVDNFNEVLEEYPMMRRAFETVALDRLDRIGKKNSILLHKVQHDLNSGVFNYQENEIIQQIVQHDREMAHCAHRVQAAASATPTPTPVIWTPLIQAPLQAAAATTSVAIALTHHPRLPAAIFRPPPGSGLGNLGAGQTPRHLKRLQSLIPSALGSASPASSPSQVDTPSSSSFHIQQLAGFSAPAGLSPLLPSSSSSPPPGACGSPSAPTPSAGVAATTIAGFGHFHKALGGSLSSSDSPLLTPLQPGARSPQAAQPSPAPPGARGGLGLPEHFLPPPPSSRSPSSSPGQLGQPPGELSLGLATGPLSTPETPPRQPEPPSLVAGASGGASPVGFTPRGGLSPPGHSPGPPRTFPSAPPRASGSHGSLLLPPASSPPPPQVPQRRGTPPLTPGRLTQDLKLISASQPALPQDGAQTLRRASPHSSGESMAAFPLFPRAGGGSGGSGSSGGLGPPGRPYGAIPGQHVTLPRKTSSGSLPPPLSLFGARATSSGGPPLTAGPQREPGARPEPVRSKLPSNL

Chain of Sodium channel protein type 5 subunit alpha (Q14524 whole entry): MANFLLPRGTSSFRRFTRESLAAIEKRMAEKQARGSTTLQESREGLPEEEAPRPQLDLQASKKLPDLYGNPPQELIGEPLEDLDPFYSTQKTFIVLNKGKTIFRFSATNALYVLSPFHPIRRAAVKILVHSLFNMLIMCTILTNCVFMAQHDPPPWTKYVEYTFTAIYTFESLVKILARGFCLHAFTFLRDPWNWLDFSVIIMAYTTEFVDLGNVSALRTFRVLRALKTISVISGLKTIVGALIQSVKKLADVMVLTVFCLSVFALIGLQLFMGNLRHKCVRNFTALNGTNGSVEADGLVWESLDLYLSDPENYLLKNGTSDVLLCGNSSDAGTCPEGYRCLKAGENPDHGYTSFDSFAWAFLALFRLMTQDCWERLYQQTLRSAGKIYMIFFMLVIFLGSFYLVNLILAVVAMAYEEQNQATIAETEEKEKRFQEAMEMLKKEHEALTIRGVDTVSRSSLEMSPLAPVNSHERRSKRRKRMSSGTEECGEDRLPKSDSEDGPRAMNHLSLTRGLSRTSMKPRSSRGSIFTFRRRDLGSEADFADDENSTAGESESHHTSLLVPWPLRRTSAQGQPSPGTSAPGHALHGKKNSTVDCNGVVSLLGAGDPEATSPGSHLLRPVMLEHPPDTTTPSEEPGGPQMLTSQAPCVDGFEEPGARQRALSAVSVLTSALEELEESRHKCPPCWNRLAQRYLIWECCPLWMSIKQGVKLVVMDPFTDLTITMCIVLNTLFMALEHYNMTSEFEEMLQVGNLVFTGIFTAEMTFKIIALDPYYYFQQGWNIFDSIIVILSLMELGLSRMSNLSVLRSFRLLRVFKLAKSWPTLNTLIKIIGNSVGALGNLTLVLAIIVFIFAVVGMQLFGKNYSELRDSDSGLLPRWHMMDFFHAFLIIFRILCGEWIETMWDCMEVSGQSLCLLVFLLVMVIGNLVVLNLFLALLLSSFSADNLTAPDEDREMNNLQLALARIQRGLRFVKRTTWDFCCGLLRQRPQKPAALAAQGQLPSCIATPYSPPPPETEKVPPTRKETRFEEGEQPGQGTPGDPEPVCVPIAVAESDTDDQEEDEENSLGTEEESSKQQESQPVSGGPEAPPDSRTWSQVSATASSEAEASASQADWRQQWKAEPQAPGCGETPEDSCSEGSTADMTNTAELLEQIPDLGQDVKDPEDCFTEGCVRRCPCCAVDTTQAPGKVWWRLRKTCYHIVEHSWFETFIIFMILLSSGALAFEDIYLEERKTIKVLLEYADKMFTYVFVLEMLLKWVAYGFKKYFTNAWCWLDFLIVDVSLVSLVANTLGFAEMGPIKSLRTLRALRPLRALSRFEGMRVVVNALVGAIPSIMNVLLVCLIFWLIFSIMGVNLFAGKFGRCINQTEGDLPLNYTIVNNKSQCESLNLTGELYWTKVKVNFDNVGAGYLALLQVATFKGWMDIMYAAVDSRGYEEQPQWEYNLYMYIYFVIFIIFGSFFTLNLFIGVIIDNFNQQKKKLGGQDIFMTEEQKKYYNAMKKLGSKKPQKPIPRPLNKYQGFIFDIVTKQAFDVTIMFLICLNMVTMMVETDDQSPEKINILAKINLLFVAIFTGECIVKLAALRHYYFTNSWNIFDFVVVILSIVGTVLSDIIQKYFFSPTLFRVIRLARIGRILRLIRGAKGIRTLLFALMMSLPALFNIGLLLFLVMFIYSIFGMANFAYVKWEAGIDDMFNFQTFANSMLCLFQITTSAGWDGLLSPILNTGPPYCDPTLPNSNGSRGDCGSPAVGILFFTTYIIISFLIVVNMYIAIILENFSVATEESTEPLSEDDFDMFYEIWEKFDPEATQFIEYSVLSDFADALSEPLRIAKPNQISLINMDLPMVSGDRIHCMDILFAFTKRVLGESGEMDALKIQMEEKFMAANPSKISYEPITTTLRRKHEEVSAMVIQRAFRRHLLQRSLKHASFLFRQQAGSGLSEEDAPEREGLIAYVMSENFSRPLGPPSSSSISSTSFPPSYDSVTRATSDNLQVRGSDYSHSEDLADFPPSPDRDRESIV
Chain of Potassium voltage-gated channel subfamily A member 5 (Homo sapiens) (P22460 whole entry): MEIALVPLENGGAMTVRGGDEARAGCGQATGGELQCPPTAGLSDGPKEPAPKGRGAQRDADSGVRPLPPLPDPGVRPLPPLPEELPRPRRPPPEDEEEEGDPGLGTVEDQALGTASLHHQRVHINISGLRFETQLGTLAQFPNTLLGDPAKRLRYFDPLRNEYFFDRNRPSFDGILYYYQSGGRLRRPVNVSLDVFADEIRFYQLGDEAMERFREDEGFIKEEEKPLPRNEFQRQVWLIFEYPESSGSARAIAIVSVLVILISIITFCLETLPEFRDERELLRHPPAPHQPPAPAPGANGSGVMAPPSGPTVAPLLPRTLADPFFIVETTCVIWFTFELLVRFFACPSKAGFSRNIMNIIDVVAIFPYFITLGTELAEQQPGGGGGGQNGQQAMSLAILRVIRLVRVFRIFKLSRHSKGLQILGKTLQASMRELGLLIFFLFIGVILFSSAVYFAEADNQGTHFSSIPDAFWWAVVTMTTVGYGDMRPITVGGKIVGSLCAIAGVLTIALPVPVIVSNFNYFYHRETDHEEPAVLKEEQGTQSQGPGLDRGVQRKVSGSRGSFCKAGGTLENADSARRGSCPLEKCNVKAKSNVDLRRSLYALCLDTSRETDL

Structure (SMILES): OC(CNC1CCCCC1)Cn1c2ccc(Br)cc2c2cc(Br)ccc21 (racemic)
- inhibition (INH) [1]: Not Active
- Activity [2]: Non-toxic
- Activity [3]: Non-toxic
- Activity [4]: Non-toxic
- MSD [5]: 30 days
- Activity [6]: Active
- Activity [7]: 38%
- Activity [8]: Dose dependent effect
- ED50 [8]: 11.4 mg/kg/day
- Vd [9]: 13 L/kg
- Activity [10]: Active
- Activity [11]: Active
- Activity [12]: Active
- pIC50 [13]: 8.05
- inhibition (INH) [14]: Active
- inhibition [15]: inactive
- inhibition [16]: inactive

— ChEMBL document CHEMBL3098117, “Identification and optimization of an aminoalcohol-carbazole series with antimalarial properties” (ACS Med Chem Lett, 2013)
